Key:
Mus musculus [1] = species on record: Mus musculus; assay: Effective dose was tested for its ability to act as B-cell mitogens (mitogenicity); format: functional; details: read-out: ED50 (the source's name)
How it was run: (§1)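 CBA/CaJ mouse spleen cells (1 × 10⁵/0.2 mL) exposed to graded compound concentrations, dissolved in water or DMSO and diluted in medium, for 24 h. [³H]thymidine then added for a further 24 h; incorporation by scintillation counting. ED50 and maximal response expressed relative to a concurrently run standard (loxoribine in most cases).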

Mus musculus [2] = species on record: Mus musculus; assay: Percent of maximum response was tested for its ability to act as B-cell mitogens (mitogenicity); format: functional; how it was run: as §1
Mus musculus [3] = species on record: Mus musculus; assay: Percent of maximum response was tested to augment the antibody response of B cells to sheep red blood cell challenge; format: functional
How it was run: (§2)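 CBA/CaJ spleen cells depleted of T cells with anti-T cell monoclonal antibody (1:1000, 30 min, 4 °C) then complement (37 °C, 45 min). Cultured ± 0.1% SRBC antigen in serum-containing medium with compound from zero to 10⁻³ M for 4 d. Plaque-forming cells counted in agarose with guinea pig complement. ED50 and maximal response relative to a concurrent standard.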

Mus musculus [4] = species on record: Mus musculus; assay: Augment antibody response of B cells to sheep red blood cell (SRBC) challenge (adjuvanticity); format: functional; details: read-out: ED50 (the source's name); how it was run: as §2
YAC-1 [5] = assay: Tested for its ability to stimulate the natural killer (NK) response in murine in vitro cell assays; format: functional; details: Mus musculus, read-out: ED50 (the source's name)
YAC-1 [6] = assay: Percent of maximum response was tested for its ability to stimulate the natural killer (NK) response in murine in vitro cell assays; format: functional, Mus musculus

- EC50 (Mus musculus [1]): 49 µM
SMILES: C=CCn1c(=O)n(C2CN(CCCC)CC(CO)O2)c2nc(N)nc(O)c21 (stereo unspecified)
- Max response (Mus musculus [2]): 52%
- Max response (Mus musculus [3]): 38%
- EC50 (Mus musculus [4]): 5 µM
- EC50 (YAC-1 [5]): 17 µM
- Max response (YAC-1 [6]): 94%

— ChEMBL document CHEMBL1127795, “Small-molecule immunostimulants. Synthesis and activity of 7,8-disubstituted guanosines and structurally related compounds” (1994)
